Data as given in ChEMBL document CHEMBL1157808, “Synthesis and biological evaluation of phenolic 4,5-dihydroisoxazoles and 3-hydroxy ketones as estrogen receptor alpha and beta agonists” (Bioorg Med Chem, 2010).

Tests used:
[1] = biological target: Estrogen receptor beta (Homo sapiens) (UniProt Q92731); assay: Agonist activity at ERbeta expressed in HEK293 cells at 10 uM after 24 hrs by luciferase reporter gene assay relative to 3,17-beta-estradiol; type: functional, cell-based
In short: (§1)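 HEK293 cells (no endogenous ER) in phenol-free DMEM with 5% delipidated FBS were transfected for 4 h with 5 ng ERα or ERβ expression vector, 75 ng pERE2TATA-LUC reporter and 20 ng pCMVβ. Cells then received 10 μM compound, 10 nM E2 or vehicle (0.1% v/v) for 24 h. Luciferase was normalized to β-galactosidase and expressed as 100% × (test − vehicle)/(E2 − vehicle). Values are means of at least three independent transfections.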

[2] = biological target: T1, Estrogen receptor (Homo sapiens) (UniProt P03372); assay: Agonist activity at ERalpha expressed in HEK293 cells at 10 uM after 24 hrs by luciferase reporter gene assay relative to 3,17-beta-estradiol; type: functional, cell-based; in short: as §1
T1 sequence (whole entry): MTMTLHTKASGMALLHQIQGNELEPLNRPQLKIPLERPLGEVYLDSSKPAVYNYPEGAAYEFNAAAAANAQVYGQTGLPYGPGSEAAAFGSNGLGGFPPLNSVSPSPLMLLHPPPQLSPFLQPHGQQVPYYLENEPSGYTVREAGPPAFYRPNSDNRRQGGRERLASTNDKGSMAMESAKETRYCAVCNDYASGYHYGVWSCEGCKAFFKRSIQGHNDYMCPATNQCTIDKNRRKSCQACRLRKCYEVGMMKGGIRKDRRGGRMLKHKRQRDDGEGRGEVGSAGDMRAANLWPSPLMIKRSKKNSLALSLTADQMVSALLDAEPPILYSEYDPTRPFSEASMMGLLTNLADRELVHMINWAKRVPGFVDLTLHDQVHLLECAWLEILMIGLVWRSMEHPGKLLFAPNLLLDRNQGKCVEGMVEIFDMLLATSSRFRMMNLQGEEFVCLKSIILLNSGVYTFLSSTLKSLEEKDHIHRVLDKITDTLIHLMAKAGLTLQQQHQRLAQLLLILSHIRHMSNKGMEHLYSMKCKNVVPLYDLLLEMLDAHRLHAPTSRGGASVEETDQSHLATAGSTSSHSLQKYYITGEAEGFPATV

[3] = organism: Homo sapiens; assay: Selectivity ratio of relative binding affinity for human ERalpha to relative binding affinity for human ERbeta
In short: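 COS-1 cells in DMEM with 10% delipidated FBS were transfected for 24 h with human ERα or ERβ vector (pSG5-hERα/β). Cells were washed, lysed in 0.5 M NaOH at 56 °C for 15 min and counted by scintillation, with nonspecific binding subtracted.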

Chain of Estrogen receptor beta (Homo sapiens) (Q92731 whole entry): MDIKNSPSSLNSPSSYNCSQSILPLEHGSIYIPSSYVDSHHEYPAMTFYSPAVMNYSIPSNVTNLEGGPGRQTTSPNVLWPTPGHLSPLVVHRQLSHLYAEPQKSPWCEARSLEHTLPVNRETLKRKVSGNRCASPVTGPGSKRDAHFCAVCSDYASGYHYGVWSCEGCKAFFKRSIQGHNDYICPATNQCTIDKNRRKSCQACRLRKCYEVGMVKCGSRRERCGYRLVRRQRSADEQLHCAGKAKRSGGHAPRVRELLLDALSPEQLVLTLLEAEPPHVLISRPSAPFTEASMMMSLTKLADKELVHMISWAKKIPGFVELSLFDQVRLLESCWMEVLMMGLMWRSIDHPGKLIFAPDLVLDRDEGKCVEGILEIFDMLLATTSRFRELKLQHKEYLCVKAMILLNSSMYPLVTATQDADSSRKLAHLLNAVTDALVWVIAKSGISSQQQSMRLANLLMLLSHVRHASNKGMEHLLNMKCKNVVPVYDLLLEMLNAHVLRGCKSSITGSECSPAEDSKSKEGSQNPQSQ

| Compound | Activity [1] [%] | Activity [2] [%] | Ratio [3] |
| --- | --- | --- | --- |
| Oc1ccc(CC2CC(CCc3ccccc3)=NO2)cc1 (stereo not given) | 42.4 | 105 |  |
| Oc1ccccc1CCC1=NOC(Cc2ccc(F)cc2)C1 (stereo not given) | -2.4 | 11.1 |  |
| c1ccc(CCC2=NOC(CCc3ccccc3)C2)cc1 (stereo not given) | -0.4 | 43.9 |  |
| c1ccc(CCCC2=NOC(Cc3ccccc3)C2)cc1 (stereo not given) | 5.1 | 28.1 |  |
| CC(O)(CC(=O)CCCc1ccc(O)cc1)c1ccccc1 (racemic) | 103 | 90.9 | 8 |
| CC(O)(CC(=O)CCCc1ccccc1)c1ccccc1 (racemic) | 15.1 | 83.3 | 2 |
| CC(O)(CC(=O)CCc1ccc(O)cc1)c1ccccc1 (racemic) | 116 | 80.3 |  |
| CC(O)(CC(=O)CCc1ccccc1)c1ccccc1 (racemic) | 38.4 | 52.1 |  |
| CC1(c2ccccc2)CC(CCCc2ccccc2)=NO1 (racemic) | 15.5 | 69.5 | 1.5 |
| O=C(CCCc1ccc(O)c(O)c1)CC(O)Cc1ccc(O)cc1 (racemic) | -0.6 | 0.5 |  |
| O=C(CCCc1ccc(O)c(O)c1)CC(O)Cc1ccccc1 (racemic) | -0.8 | -0.5 |  |
| O=C(CCCc1ccc(O)cc1)CC(O)Cc1ccccc1 (racemic) | 82.3 | 105 | 11 |
| O=C(CCCc1ccccc1)CC(O)Cc1ccc(O)cc1 (racemic) | 2.4 | 16 |  |
| O=C(CCc1ccc(O)cc1)CC(O)CCc1ccccc1 (racemic) | 10.1 | 46.8 | 0.3 |
| O=C(CCc1ccc(O)cc1)CC(O)Cc1ccc(F)cc1 (racemic) | 21.2 | 28.6 |  |
| O=C(CCc1ccc(O)cc1)CC(O)Cc1ccccc1 (racemic) | 107 | 55 | 0.2 |
| O=C(CCc1cccc(O)c1)CC(O)CCc1ccccc1 (racemic) | 48.1 | 87.3 | 106 |
| O=C(CCc1ccccc1)CC(O)Cc1ccc(O)cc1 (racemic) | 6.1 | 51.4 |  |
| O=C(CCc1ccccc1O)CC(O)CCc1ccccc1 (racemic) | 1.1 | 4 |  |
| O=C(CCc1ccccc1O)CC(O)Cc1ccc(F)cc1 (racemic) | 11.1 | 21.6 |  |
| O=C(CCc1ccccc1O)CC(O)Cc1ccccc1 (racemic) | 5.1 | 45.2 |  |

| Compound | Activity [1] [%] | Activity [2] [%] | Ratio [3] |
| --- | --- | --- | --- |
| Fc1ccc(CC2CC(CCc3ccccc3)=NO2)cc1 (single isomer, unassigned) | 7.4 | 28.9 |  |
| O=C(CCCc1ccc(O)cc1)CC(O)c1cccc(O)c1 (single isomer, unassigned) | 43.5 | 49.3 |  |
| O=C(CCCc1ccccc1)CC(O)c1ccccc1 (single isomer, unassigned) | 28.2 | 59.3 | 5 |
| O=C(CCc1ccccc1)CC(O)c1ccccc1 (single isomer, unassigned) | 2.8 | 25.3 |  |
| Oc1ccc(CCC2=NOC(CCc3ccccc3)C2)cc1 (single isomer, unassigned) | 15.4 | 62.8 |  |
| Oc1ccc(CCC2=NOC(Cc3ccc(F)cc3)C2)cc1 (single isomer, unassigned) | 4.4 | 5.7 |  |
| Oc1ccc(CCCC2=NOC(Cc3ccc(O)cc3)C2)cc1 (single isomer, unassigned) | 10.6 | 13.6 |  |
| Oc1ccc(CCCC2=NOC(Cc3ccccc3)C2)cc1 (single isomer, unassigned) | 19.8 | 75.1 |  |
| Oc1ccc(CCCC2=NOC(c3cccc(O)c3)C2)cc1 (single isomer, unassigned) | -0.9 | 32.9 |  |
| Oc1cccc(CCC2=NOC(CCc3ccccc3)C2)c1 (single isomer, unassigned) | 3.6 | 3 |  |
| Oc1ccccc1CCC1=NOC(CCc2ccccc2)C1 (single isomer, unassigned) | 4.2 | 4.5 |  |
| Oc1ccccc1CCC1=NOC(Cc2ccccc2)C1 (single isomer, unassigned) | 30.5 | 39.7 |  |
| c1ccc(CCC2=NOC(Cc3ccccc3)C2)cc1 (single isomer, unassigned) | 1.3 | 38.2 |  |
| c1ccc(CCC2=NOC(c3ccccc3)C2)cc1 (single isomer, unassigned) | 8.1 | 11.2 |  |
| Oc1ccc(CCC2=NOC(Cc3ccccc3)C2)cc1 (single isomer, unassigned; 3a) |  |  | 6 |
| Oc1ccc(CCC2=NOC(Cc3ccccc3)C2)cc1 (single isomer, unassigned; 3b) | 41.5 | 24.3 | 0.5 |
| Oc1ccc(CC2CC(CCCc3ccccc3)=NO2)cc1 (single isomer, unassigned; 25a) | 4.7 | 67.1 |  |
| Oc1ccc(CC2CC(CCCc3ccccc3)=NO2)cc1 (single isomer, unassigned; 25b) | 17 | 97.2 |  |
| Oc1ccc(CCCC2=NOC(Cc3ccccc3)C2)cc1O (single isomer, unassigned; 27a) | 1.3 | 0.3 |  |
| Oc1ccc(CCCC2=NOC(Cc3ccccc3)C2)cc1O (single isomer, unassigned; 27b) | -1.3 | 2.1 |  |
| Oc1ccc(CC2CC(CCCc3ccc(O)c(O)c3)=NO2)cc1 (single isomer, unassigned; 28a) | -1.1 | 1.7 |  |

| Compound | Activity [1] [%] | Activity [2] [%] | Ratio [3] |
| --- | --- | --- | --- |
| Oc1ccc(CC2CC(CCCc3ccc(O)c(O)c3)=NO2)cc1 (single isomer, unassigned; 28b) | -0.7 | 1.4 |  |
| CC1(c2ccccc2)CC(CCc2ccccc2)=NO1 (single isomer, unassigned; 36a) | -20 | 8.1 |  |
| CC1(c2ccccc2)CC(CCc2ccccc2)=NO1 (single isomer, unassigned; 36b) | -7.3 | 10.9 |  |
| CC1(c2ccccc2)CC(CCc2ccccc2O)=NO1 (single isomer, unassigned; 37a) | -0.4 | 11.8 |  |
| CC1(c2ccccc2)CC(CCc2ccccc2O)=NO1 (single isomer, unassigned; 37b) | 30 | 21.7 |  |
| CC1(c2ccccc2)CC(CCc2cccc(O)c2)=NO1 (single isomer, unassigned; 38a) | 0.5 | 21.6 |  |
| CC1(c2ccccc2)CC(CCc2cccc(O)c2)=NO1 (single isomer, unassigned; 38b) | -2.9 | 7.1 |  |
| CC1(c2ccccc2)CC(CCc2ccc(O)cc2)=NO1 (single isomer, unassigned; 39a) | 18 | 39.7 |  |
| CC1(c2ccccc2)CC(CCc2ccc(O)cc2)=NO1 (single isomer, unassigned; 39b) | 37.4 | 18.7 |  |
| Oc1ccccc1CCC1=NOC(CCc2ccccc2)C1 (stereo in doubt; 16b) | 2.6 | 21.8 |  |
| Oc1cccc(CCC2=NOC(CCc3ccccc3)C2)c1 (stereo in doubt; 17a) | 2.6 | 8.3 |  |
| Oc1ccc(CCC2=NOC(CCc3ccccc3)C2)cc1 (stereo in doubt; 18b) | 0.8 | 15.8 |  |
| Oc1ccc(CCCC2=NOC(Cc3ccccc3)C2)cc1 (stereo in doubt; 24a) | 78.2 | 154 |  |
| Oc1ccc(CCCC2=NOC(Cc3ccc(O)cc3)C2)cc1 (stereo in doubt; 26a) | -0.9 | 14.4 |  |
| O=C(CCCc1ccc(O)cc1)CC(O)Cc1ccc(O)cc1 (stereo in doubt; 32b) | -1.6 | 2.8 |  |
| c1ccc(CCCC2=NOC(c3ccccc3)C2)cc1 (stereo in doubt; 43a) | -3.1 |  |  |
| Oc1ccc(CCCC2=NOC(c3cccc(O)c3)C2)cc1 (stereo in doubt; 47b) | 7.2 | 27.6 |  |
| O=C(CCCc1ccccc1)CC(O)c1ccccc1 (stereo in doubt; 48a) |  |  | 0.7 |
| O=C(CCCc1ccc(O)cc1)CC(O)Cc1ccc(O)cc1 (stereo in doubt; form 1) | 108 | 87.4 |  |
| O=C(CCCc1ccc(O)cc1)CC(O)Cc1ccc(O)cc1 (stereo in doubt; form 2) | 1.8 | 15.4 |  |
